Experimental data from publication PMC6586034 (Clinical Pharmacology in Drug Development, 2018).
Entries after “also recorded” stand apart in the source; their conditions may differ. Like-named read-outs stand apart in the source and are kept apart here.

Legend:
[1] = test system: URAT1; conditions: cited from earlier work; for URAT1 activity: metabolites of verinurad
[2] = human; cited from earlier work
[3] = format: in vivo, human; conditions: febuxostat 80 mg + verinurad 2.5 mg
[4] = test system: serum urate (sUA); experiment: Serum urate pharmacodynamics; format: in vivo, human; conditions: for Change in sUA at 24 hours: steady state, 24 hours postdose
Procedure, shortened: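 Healthy men were dosed orally once daily, each drug alone for 7 days, and serum was sampled predose to 24 h postdose on days 1, 7, 14 and 21. A central laboratory assayed serum urate. Baseline was the mean of all day −1 values. Maximum percentage change from baseline was taken per subject and averaged per group. A mixed-effects model used treatment as fixed effect, baseline as covariate and subject as random effect.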

[5] = test system: uric acid; experiment: Urinary uric acid pharmacodynamics; format: in vivo, human; conditions: arithmetic mean (95%CI); for AeUR, % Change From baseline / CLUR, % Change From baseline / FEUA, % Change From baseline: day 7 of treatment vs day −1
[6] = Safety/tolerability; format: in vivo, human; conditions: for Subjects with an increase from baseline in serum creatinine (sCr): none had sCr ≥1.5 × baseline; for Tolerability: multiple once-daily oral doses, alone or in combination, healthy adult males
[7] = format: in vivo, human; conditions: for Tmax: male, human, plasma, po
Procedure, shortened: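 Healthy men (18–65 y, sUA ≥4.5 mg/dL) took oral doses once daily, about 30–35 min after a moderate-fat breakfast. […] Plasma was sampled predose to 24 h on days 7, 14 and 21. Acetonitrile precipitation with deuterated internal standard, then LC/MS/MS (LLOQ 0.100 ng/mL). Log GMRs (90% CI) for single agent vs day 14 came from a mixed-effects model.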

[8] = format: in vivo, human
Procedure, shortened: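 Urine was collected as total catch over 0–6, 6–12 and 12–24 h postdose on days 7 (alone), 14 (combination) and 21, under once-daily oral dosing in healthy men. Verinurad was measured by LC/MS/MS, linear 2.00–1000 ng/mL. Ae0-24, fe0-24 and CLR0-24 were derived. Log-transformed parameters were compared as geometric mean ratios with 90% CI using a mixed-effects model (treatment fixed, subject random).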

[9] = test system: major CYPs; conditions: ref Ardea Biosciences, Inc., data on file; cited from earlier work
[10] = febuxostat 40 mg once daily alone
[11] = febuxostat 80 mg once daily alone
[12] = verinurad 2.5 mg combined with febuxostat 80 mg vs alone
[13] = VERU 2.5 mg + FBX 80 mg once daily oral, day 14, geometric mean
[14] = VERU 2.5 mg + FBX 80 mg once daily oral, day 14, mean (SD)
[15] = VERU 2.5 mg once daily oral alone, day 7 or 21, geometric mean
[16] = VERU 2.5 mg once daily oral alone, day 7 or 21, mean (SD)
[17] = VERU 10 mg + FBX 40 mg once daily oral, day 14, geometric mean
[18] = VERU 10 mg + FBX 40 mg once daily oral, day 14, mean (SD)
[19] = VERU 10 mg once daily oral alone, day 7 or 21, geometric mean
[20] = VERU 10 mg once daily oral alone, day 7 or 21, mean (SD)
[21] = verinurad 2.5 mg once daily alone
[22] = verinurad 10 mg once daily alone
[23] = VERU 2.5 mg once daily, Day 7 of Treatment (0 to 24 Hours)

CC(C)(Sc1ccncc1-c1ccc(C#N)c2ccccc12)C(=O)OC1OC(C(=O)O)C(O)C(O)C1O (stereo not shown) [M1]
URAT1 activity [1]: devoid of URAT1 activity | Circulating level in blood relative to verinurad [2]: equimolar to verinurad

CC(C)(Sc1cc[n+]([O-])cc1-c1ccc(C#N)c2ccccc12)C(=O)OC1OC(C(=O)O)C(O)C(O)C1O (stereo not shown) [M8]
URAT1 activity [1]: devoid of URAT1 activity | Circulating level in blood relative to verinurad [2]: equimolar to verinurad

Cc1nc(-c2ccc(OCC(C)C)c(C#N)c2)sc1C(=O)O [febuxostat, Febuxostat, reference compound]
Effect on Tmax of febuxostat [3]: remained unchanged | Maximal reduction in serum urate [4, 10]: 49% | Mean maximal change from baseline in sUA at steady state [4, 10]: −49.1% | Change in sUA at 24 hours [4, 10]: −36.9% | Maximal reduction in serum urate [4, 11]: 57% | Mean maximal change from baseline in sUA at steady state [4, 11]: −57.5% | Change in sUA at 24 hours [4, 11]: −45.4% | AeUR, % Change From baseline ([5]; FBX 40 mg once daily): −64.1% | CLUR, % Change From baseline ([5]; FBX 40 mg once daily): −34.4 (−45.3 to −23.5) % | FEUA, % Change From baseline ([5]; FBX 40 mg once daily): −24.5% | AeUR, % Change From baseline ([5]; FBX 80 mg once daily): −72.4% | CLUR, % Change From baseline ([5]; FBX 80 mg once daily): −42.0 (−50.8 to −33.2) % | FEUA, % Change From baseline ([5]; FBX 80 mg once daily): −35.2% | Subjects with an increase from baseline in serum creatinine (sCr) ([6]; febuxostat 40 mg): 1 subjects | Subjects with an increase from baseline in serum creatinine (sCr) ([6]; febuxostat 80 mg): 2 subjects | Tolerability [6]: generally well tolerated

CC(C)(Sc1ccncc1-c1ccc(C#N)c2ccccc12)C(=O)O [verinurad, Verinurad]
Tmax ([7]; 2.5 mg): 4 h | Tmax ([7]; 10 mg): 2.75 h | Effect of febuxostat 40 mg on plasma exposure / PK parameters of verinurad 10 mg ([7]; once-daily co-administration, healthy males): no effect; also recorded: unaffected; also recorded: not influenced | Increase in AUC0-24 of verinurad [7, 12]: 33% | Increase in Cmax of verinurad [7, 12]: 25% | Effect on Tmax of verinurad ([7]; verinurad 2.5 mg in the presence of febuxostat 80 mg): remained unchanged | Ae0-24 of verinurad (excreted unchanged in urine) [8, 13]: 30.0 [21.6‐41.6] μg | CLR0-24 of verinurad [8, 13]: 14.4 mL/min | fe0-24 of verinurad [8, 13]: 1.20% | Ae0-24 of verinurad (excreted unchanged in urine) ([8]; VERU 2.5 mg + FBX 80 mg once daily oral, day 14, geometric mean, listed as VERU): 30.0 µg | Ae0-24 of verinurad (excreted unchanged in urine) [8, 14]: 32.3 (12.2) μg | CLR0-24 of verinurad [8, 14]: 15.4 (5.97) mL/min | fe0-24 of verinurad [8, 14]: 1.29 (0.490) % | Ae0-24 of verinurad (excreted unchanged in urine) [8, 15]: 21.2 [14.8‐30.5] μg | CLR0-24 of verinurad [8, 15]: 13.6 mL/min | fe0-24 of verinurad [8, 15]: 0.849% | Ae0-24 of verinurad (excreted unchanged in urine) ([8]; VERU 2.5 mg once daily oral alone, day 7 or 21, geometric mean, listed as VERU): 21.2 µg | Ae0-24 of verinurad (excreted unchanged in urine) [8, 16]: 23.3 (10.1) μg | CLR0-24 of verinurad [8, 16]: 15.1 (7.29) mL/min | fe0-24 of verinurad [8, 16]: 0.932 (0.405) % | Ae0-24 of verinurad (excreted unchanged in urine) [8, 17]: 97.6 µg | CLR0-24 of verinurad [8, 17]: 15.2 mL/min | fe0-24 of verinurad [8, 17]: 0.976% | Ae0-24 of verinurad (excreted unchanged in urine) [8, 18]: 106 (44.2) μg | CLR0-24 of verinurad [8, 18]: 16.2 (5.43) mL/min | fe0-24 of verinurad [8, 18]: 1.06 (0.442) % | Ae0-24 of verinurad (excreted unchanged in urine) [8, 19]: 86.8 µg | CLR0-24 of verinurad [8, 19]: 12.4 mL/min | fe0-24 of verinurad [8, 19]: 0.868% | Ae0-24 of verinurad (excreted unchanged in urine) [8, 20]: 97.2 (49.7) μg | CLR0-24 of verinurad [8, 20]: 13.6 (5.04) mL/min | fe0-24 of verinurad [8, 20]: 0.972 (0.497) % | Increase in Ae0-24 of verinurad ([8]; verinurad 2.5 mg in the presence of febuxostat 80 mg vs alone): 41% | Maximal reduction in serum urate [4, 21]: 38% | Mean maximal change from baseline in sUA at steady state [4, 21]: −37.8% | Change in sUA at 24 hours [4, 21]: −19.9% | Maximal reduction in serum urate [4, 22]: 56% | Mean maximal change from baseline in sUA at steady state [4, 22]: −56.3% | Change in sUA at 24 hours [4, 22]: −38.0% | AeUR (amount of uric acid recovered in urine) [5, 23]: 620 (485 to 755) mg | FEUA (fractional excretion of uric acid) [5, 23]: 7.55 (6.83 to 8.26) % | AeUR, % Change From baseline ([5]; VERU 2.5 mg once daily): −21.0% | CLUR, % Change From baseline ([5]; VERU 2.5 mg once daily): 10.7 (−7.92 to 29.3) % | FEUA, % Change From baseline ([5]; VERU 2.5 mg once daily): 17.2% | AeUR, % Change From baseline ([5]; VERU 10 mg once daily): −17.0% | CLUR, % Change From baseline ([5]; VERU 10 mg once daily): 65.8 (14.2, 117) % | FEUA, % Change From baseline ([5]; VERU 10 mg once daily): 105% | Tolerability [6]: generally well tolerated | Subjects with an increase from baseline in serum creatinine (sCr) ([6]; verinurad 2.5 mg): 3 subjects | Subjects with mild headache (only AE considered possibly related to verinurad) ([6]; verinurad 10 mg-alone group, resolved without treatment): 1 subject | Subjects with an increase from baseline in serum creatinine (sCr) ([6]; verinurad 10 mg): 2 subjects | Potency in inhibiting URAT1 [1]: high potency | Inhibition of the major CYPs [9]: does not inhibit
